High-throughput results from PubChem BioAssay.
Yeast superoxide: reduction of superoxide in aged yeast, primary screen, HTS; AID 2690, 2010; superoxide response (% of plate mean), % at 10 µM; 0.18% of 330,000 active; S. cerevisiae aged cells, superoxide DHE fluorescence; hits give low values;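 active means superoxide response under a set limit, about three screen SD below normal, cut at about 65% in these data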;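 further: yeast aged for seven days with compound at 30 °C before DHE staining; 100% = average MFI of all compound-treated wells on the plate with controls excluded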
ASAP1 GAP inh: inhibitors of human ASAP1 ArfGAP activity, primary screen, biochemical, fluorescence polarization | 0.19% of 360,000 active | Arf-GAP with SH3 domain, ANK repeat and PH domain-containing protein 1 (Homo sapiens), … | AID 624377, 2012 | ASAP1-stimulated ARF1 GTP hydrolysis, GDP FP detection | inhibition, % at 16.5 µM; in the data active means inhibition above about 25%;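 further: 0% = vehicle with enzyme and substrate and 100% = no enzyme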
proCasp7 act: procaspase-7 activators, primary screen, counter-screen for procaspase-3 activator project, biochemical, absorbance, HTS, human; Caspase-7 (Homo sapiens), P55210; recombinant procaspase-7, Ac-DEVD-pNA absorbance 405 nm; D23A/D198A/D206A triple mutant, cannot self-cleave; scale: DMSO 0, 5 µM enzyme 100; activation, % at 8.5 µM; 0.093% of 330,000 active;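 active means percent activation above the screen-wide mean plus 3 SD, cut at about 25% in these data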
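Material: Procaspase-7 triple mutant (PC-7 D3A) | Quantity: 2 µM procaspase-7 mutant as dispensed | Reagent: DEVD-pNA substrate | Times: 1 h preincubation, 2 h reaction | Technique: 405 nm absorbance of p-nitroaniline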
proCasp3 act: activators of human procaspase-3 D3A mutant, primary screen, biochemical, absorbance, PC-3 D3A mutant, single concentration; Caspase-3 (Homo sapiens), P42574; recombinant procaspase-3 D3A, Ac-DEVD-pNA absorbance 405 nm; activation, % at 8.5 µM; 0.11% of 330,000 active; AID 463141, 2010;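 active means activation above the mean of all tested compounds plus 3 SD, cut at about 21% in these data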;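 further: 0% = DMSO alone and 100% = DMSO wells spiked with extra 5 µM PC-3 D3A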
Target sequence (P42574 whole entry D9A/D28A/D175A): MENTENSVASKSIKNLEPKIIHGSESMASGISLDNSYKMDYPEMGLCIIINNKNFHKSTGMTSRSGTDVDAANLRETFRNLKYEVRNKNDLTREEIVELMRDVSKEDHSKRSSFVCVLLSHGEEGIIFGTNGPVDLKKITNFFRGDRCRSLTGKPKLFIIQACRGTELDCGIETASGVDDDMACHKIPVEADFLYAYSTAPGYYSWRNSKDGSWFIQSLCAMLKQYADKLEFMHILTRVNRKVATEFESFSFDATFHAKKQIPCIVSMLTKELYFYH
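Test system: Procaspase-3 D3A mutant, all three cleavage aspartates alanine | Dosing: Single dose, 8.5 µM nominal compound, 0.8% DMSO | Schedule: 1 h preincubation, 2 h reaction | Technique: 405 nm absorbance of p-nitroaniline, reads at 0 and 120 min | Repeats: One well per compound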
ARFGAP1 inh: inhibitors of rat ARFGAP1 GAP activity, primary screen, biochemical, fluorescence polarization, GDP tracer | Arfgap1-stimulated ARF1 GTP hydrolysis, GDP FP detection | inhibition, % at 16.5 µM | 0.26% of 360,000 active;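 active means inhibition above a per-plate limit, mean inhibition of low control wells plus 3 SD, cut at about 25% in these data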;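 further: 0% = DMSO wells with enzyme and 100% = wells lacking Arfgap1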
Target sequence (Q62848 1-136 limits assumed): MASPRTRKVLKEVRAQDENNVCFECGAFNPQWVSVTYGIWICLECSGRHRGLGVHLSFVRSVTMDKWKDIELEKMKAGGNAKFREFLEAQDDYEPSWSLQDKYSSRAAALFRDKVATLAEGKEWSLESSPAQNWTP
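Material – truncated rat Arfgap1 GAP domain · Buffer or medium – HEPES-based buffer, pH 7.5 · Reagent – human ARF1(Δ1-17)-GTP substrate · Dosing – 16.5 µM single point, 1.26% DMSO · Schedule – GTP hydrolysis reaction 2 h at 25 °C · Technique – GDP detection by fluorescence polarization · Benchmarks – No-Arfgap1 wells (100%) versus DMSO full-reaction wells (0%) · Repeats – single replicate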
LANA-H2A inh: blockers of LANA interaction with H2A/H2B – biochemical, FP readout, HTS, primary screen; Protein LANA1 (Human herpesvirus 8 type P (isolate GK18)), Q9QR71; cell-free LANA-H2A/H2B peptide, fluorescence polarization; 0.6% of 320,000 active; AID 2629, 2010; inhibition, % (no concentration beside the values); in the data active means inhibition mostly above about 10%, no sharp cut-off; inactive means mostly below about 6.7%
The depositor's hits bear a star. A selection: hits, their analogues and other compounds. The true share with any hit is near 1.2%.

How did O=C(CC(=O)NC1CCCCC1)N/N=C/c1ccccc1F do in these assays?
Yeast superoxide: 107.8; ASAP1 GAP inh: -5.4; proCasp7 act: -1.4; proCasp3 act: -0.7; ARFGAP1 inh: 3.3; LANA-H2A inh: 2.1

How did COC(=O)c1ccc(=O)c2nc3/c(=C/O)c(O)cc(=O)c3[nH]c12 do in these assays?
Yeast superoxide: 44.6*; ASAP1 GAP inh: 1.4; proCasp7 act: 0.1; proCasp3 act: -3.7; ARFGAP1 inh: -18.5; LANA-H2A inh: 2.6

How did CC[C@@]1(C(=O)OC)N[C@H](CN(C)C(=O)Nc2ccc(F)cc2)[C@@H]2C(=O)N(Cc3ccccc3)C(=O)[C@@H]21 do in these assays?
Yeast superoxide: 83.9; ASAP1 GAP inh: 1.4; proCasp7 act: 1.1; proCasp3 act: 0.7; ARFGAP1 inh: -1.8

What do the screens show for `O=C1OC(c2ccccc2)=N/C1=C\C=C\c1ccccc1[N+](=O)[O-]`?
Yeast superoxide: 108.2; ASAP1 GAP inh: -7.8; proCasp7 act: -15.4; proCasp3 act: -4.0; ARFGAP1 inh: -8.3; LANA-H2A inh: 12.4*

How did COC(=O)c1cccc(NC(=O)CC2C(=O)NCCN2C(=O)c2ccc(F)cc2F)c1 (stereo not drawn) do in these assays?
Yeast superoxide: 87.8; ASAP1 GAP inh: -2.3; proCasp7 act: 1.1; proCasp3 act: 0.8; ARFGAP1 inh: 5.5; LANA-H2A inh: 0.2

Results for COC(=O)c1ccc(N)cc1O ?
Yeast superoxide: 88.4; ASAP1 GAP inh: 6.2; proCasp7 act: 8.8; proCasp3 act: -2.6; ARFGAP1 inh: 3.0; LANA-H2A inh: 3.6

What do the screens show for `Cc1cccc(NC(=O)CNC(=O)COc2ccc(-c3ccc(C#N)cc3)cc2)c1C`?
Yeast superoxide: 122.3; ASAP1 GAP inh: -1.5; proCasp7 act: 3.5; proCasp3 act: 9.9; ARFGAP1 inh: 23.0; LANA-H2A inh: 0.8

What do the screens show for `CC(C)C[C@@H]1COc2cccc(N3CCN(Cc4ccccc4F)CC3)c2S(=O)(=O)N1`?
ASAP1 GAP inh: -7.7; ARFGAP1 inh: -9.8

What do the screens show for `COc1ccc(CCNC(=O)C2CCC(C(C)(C)C)CC2)cc1OC` (stereo not drawn)?
Yeast superoxide: 123.8; ASAP1 GAP inh: 0.5; proCasp7 act: 3.4; proCasp3 act: -8.1; ARFGAP1 inh: 0.8; LANA-H2A inh: 57.8*

Results for COc1ccc(S(=O)(=O)N2CCOC2CNC(=O)C(=O)NCc2ccccc2OC)cc1 (stereo not drawn) ?
Yeast superoxide: 106.2; ASAP1 GAP inh: 6.0; proCasp7 act: -13.2; proCasp3 act: -1.6; ARFGAP1 inh: -4.7; LANA-H2A inh: 99.9*

How did COC(=O)C1=C(C)N(Cc2cccc(C(F)(F)F)c2)C(=NCc2cc(OC)c(OC)c(OC)c2)NC1c1ccccc1 (stereo not drawn) do in these assays?
ASAP1 GAP inh: -3.7; ARFGAP1 inh: 15.1

Results for COCc1c(C(=O)OCC(=O)NCCc2ccc(S(N)(=O)=O)cc2)oc2ccccc12 ?
Yeast superoxide: 64.8*; ASAP1 GAP inh: -7.4; proCasp7 act: 14.1; proCasp3 act: 4.2; ARFGAP1 inh: 3.5; LANA-H2A inh: 4.7

Results for COC(=O)[C@]1(Cc2ccccc2)NC=C(C(=O)c2ccccc2)[C@@H]1c1cccs1 ?
ASAP1 GAP inh: 13.7; ARFGAP1 inh: 8.1
